Values after ≈ are worked out from the molar mass of the structure shown.
How the values were obtained:
Type in all cases: functional
[1] = tested on: Streptococcus pneumoniae; test: Antimicrobial activity against Streptococcus pneumoniae PC13 transformants
How it was run: (§1)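 MIC by agar dilution per CLSI guidelines, also by Etest. Pneumococci grown at 37°C in 5% CO2 on Mueller-Hinton agar with 5% horse blood. Interpreted with CLSI breakpoints; for telithromycin ≤1 μg/ml susceptible, 2 μg/ml intermediate, ≥4 μg/ml resistant.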

[2] = tested on: Streptococcus pneumoniae; test: Antimicrobial activity against Streptococcus pneumoniae R6 transformants; how it was run: as §1
[3] = tested on: Streptococcus pneumoniae; test: Antimicrobial activity against Streptococcus pneumoniae PC13 isolate with L4 69GTG71 to TPS mutation; how it was run: as §1
[4] = tested on: Streptococcus pneumoniae; test: Antimicrobial activity against Streptococcus pneumoniae PC13 isolate with erm(B) mutation; how it was run: as §1
[5] = tested on: Streptococcus pneumoniae; test: Antimicrobial activity against Streptococcus pneumoniae PC13 isolate with L4 mutation; how it was run: as §1
[6] = tested on: Streptococcus pneumoniae; test: Antimicrobial activity against Streptococcus pneumoniae R6 with L4 mutation; how it was run: as §1
[7] = tested on: Streptococcus pneumoniae; test: Antimicrobial activity against Streptococcus pneumoniae R6 with L4 69GTG71 to TPS mutation; how it was run: as §1
[8] = tested on: Streptococcus pneumoniae; test: Antimicrobial activity against Streptococcus pneumoniae BSF-11524 isolate with erm(B) and L4 mutation; how it was run: as §1

| SMILES | MIC [1] [µg/mL] | MIC [2] [µg/mL] | MIC [3] [µg/mL] | MIC [4] [µg/mL] | MIC [5] [µg/mL] | MIC [6] [µg/mL] | MIC [7] [µg/mL] | MIC [8] [µg/mL] |
| --- | --- | --- | --- | --- | --- | --- | --- | --- |
| CC[C@H]1OC(=O)[C@H](C)[C@@H](O[C@H]2C[C@@](C)(OC)[C@@H](O)[C@H](C)O2)[C@H](C)[C@@H](O[C@@H]2O[C@H](C)C[C@H](N(C)C)[C@H]2O)[C@](C)(OC)C[C@@H](C)C(=O)[C@H](C)[C@@H](O)[C@]1(C)O [CLARITHROMYCIN] | > 256 | 0.06 (≈ 0.0802 µM) | > 256 | > 256 | > 256 | 24 (≈ 32.1 µM) | 24 (≈ 32.1 µM) | > 256 |
| CC[C@H]1OC(=O)[C@H](C)[C@@H](O[C@H]2C[C@@](C)(OC)[C@@H](O)[C@H](C)O2)[C@H](C)[C@@H](O[C@@H]2O[C@H](C)C[C@H](N(C)C)[C@H]2O)[C@](C)(O)C[C@@H](C)C(=O)[C@H](C)[C@@H](O)[C@]1(C)O [ERYTHROMYCIN] | > 256 | 0.094 (≈ 0.128 µM) | > 256 | > 256 | > 256 | > 256 | > 256 | > 256 |
| CC[C@H]1OC(=O)[C@H](C)C(=O)[C@H](C)[C@@H](O[C@@H]2O[C@H](C)C[C@H](N(C)C)[C@H]2O)[C@](C)(OC)C[C@@H](C)C(=O)[C@H](C)[C@H]2N(CCCCn3cnc(-c4cccnc4)c3)C(=O)O[C@]12C [TELITHROMYCIN] | 0.06 (≈ 0.0739 µM) | 0.015 (≈ 0.0185 µM) | > 256 | 1 (≈ 1.23 µM) | > 256 | 0.12 (≈ 0.148 µM) | 0.12 (≈ 0.148 µM) | > 256 |
| O=C(N[C@H](CO)[C@H](O)c1ccc([N+](=O)[O-])cc1)C(Cl)Cl [CHLORAMPHENICOL] | 12 (≈ 37.1 µM) | 1.5 (≈ 4.64 µM) | 12 (≈ 37.1 µM) | 12 (≈ 37.1 µM) | 12 (≈ 37.1 µM) | 2 (≈ 6.19 µM) | 2 (≈ 6.19 µM) | 2 (≈ 6.19 µM) |
| CC[C@H]1OC(=O)[C@H](C)[C@@H](O[C@H]2C[C@@](C)(OC)[C@@H](O)[C@H](C)O2)[C@H](C)[C@@H](O[C@@H]2O[C@H](C)C[C@H](N(C)C)[C@H]2O)[C@](C)(O)C[C@@H](C)CN(C)[C@H](C)[C@@H](O)[C@]1(C)O [AZITHROMYCIN] | > 256 | 0.25 (≈ 0.334 µM) | > 256 | > 256 | > 256 | > 256 | > 256 | > 256 |
| CN(C)[C@@H]1C(O)=C(C(N)=O)C(=O)[C@@]2(O)C(O)=C3C(=O)c4c(O)cccc4[C@@](C)(O)[C@H]3C[C@@H]12 [TETRACYCLINE] | 12 (≈ 27 µM) | 0.094 (≈ 0.212 µM) | 8 (≈ 18 µM) | 8 (≈ 18 µM) | 12 (≈ 27 µM) | 0.094 (≈ 0.212 µM) | 0.06 (≈ 0.135 µM) | 12 (≈ 27 µM) |
| CCC[C@@H]1C[C@@H](C(=O)N[C@@H]([C@H]2O[C@H](SC)[C@H](O)[C@@H](O)[C@H]2O)[C@H](C)Cl)N(C)C1 [CLINDAMYCIN] | > 256 | 0.06 (≈ 0.141 µM) | > 256 | > 256 | > 256 | 0.125 (≈ 0.294 µM) | 0.094 (≈ 0.221 µM) | > 256 |

— ChEMBL document CHEMBL1142089, “High-level telithromycin resistance in a clinical isolate of Streptococcus pneumoniae” (2007)
